# Bioassay records as filed in PubChem BioAssay.
# M1 antag: blocks the rat M1 muscarinic receptor response to acetylcholine | CHO-M1 cells, Fluo-4 calcium, ACh EC80 antagonist mode; stronger effect = lower value | B-score at 10 µM | AID 628 | P08482 | 64,000 tested, 3.4% active;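 active means calcium fluorescence response, raw or row-and-column corrected B-score, differing from the plate sample mean either way at a set confidence level, mostly lower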
# DAT uptake mod: changed human dopamine transporter uptake under cocaine IC80 | Q01959 | LLC-PK1 hDAT cells, [14C]-dopamine uptake with cocaine IC80; actives deviate in either direction | B-score at 10 µM | 110,000 tested, 1.3% active | AID 449768;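 active means Z score or B-score, a plate-position-corrected score, falls beyond the plate's 99.7% confidence bounds, in either direction; inactive means both scores lie inside the 99.7% bounds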;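 further: scored against the spread of the other compound wells on the same plate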
# Jurkat viability: cytotoxicity toward Jurkat cells; Jurkat E6.1 viability, ATP luminescence, 48 h; inhibition, % at 4 µM; 56,000 tested, 1.2% active; AID 463;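 active means inhibition above the mean inhibition of all tested compounds plus 3 SD, cut at about 28% in these data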
# M1 ag: agonists of M1 muscarinic receptor | CHO-M1 cells, Fluo-4 calcium fluorescence, agonist mode; stronger effect = higher value | B-score at 10 µM | 64,000 tested, 3% active | AID 626;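 active means fluorescence rise, raw or as B-score row- and column-corrected plate score, outside the 99.7% band of its plate's samples, either direction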
# HEK293 NFkB inh: lowers PMA/ionomycin-induced NF-kB signal in HEK293 cells; 62,000 tested, 0.21% active; HEK-293 NF-kB luciferase reporter, luminescence; inhibition, % at 3 µM;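 active means inhibition above the mean of all tested compounds plus 3 SD, cut at about 40% in these data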;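 further: 0% = stimulated DMSO wells and 100% = 10 µM reference inhibitor 5653914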
#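 Reagent: PMA plus ionomycin mix as NF-kB-activating stimulus. Assay system: NF-kB luciferase reporter HEK-293 cells. Technique: luminescence from luciferase substrate reagent. Incubation: 1 h compound pre-incubation, 16 h PMA/ionomycin at 37 °C. Benchmarks: DMSO only as uninhibited control, 10 µM reference inhibitor as full inhibition. Repeats: tested once.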
# D1 mod: D1 dopamine receptor (human) allosteric modulation. 58,000 tested, 5.9% active. B-score at 10 µM. HEK293 D1, CRE-luciferase, dopamine EC30 potentiation; actives deviate in either direction;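 active means luminescence count or its row- and column-corrected plate score outside the 99.7% band of the plate's sample wells, on either side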
# Target sequence (P21728 whole entry, looked up): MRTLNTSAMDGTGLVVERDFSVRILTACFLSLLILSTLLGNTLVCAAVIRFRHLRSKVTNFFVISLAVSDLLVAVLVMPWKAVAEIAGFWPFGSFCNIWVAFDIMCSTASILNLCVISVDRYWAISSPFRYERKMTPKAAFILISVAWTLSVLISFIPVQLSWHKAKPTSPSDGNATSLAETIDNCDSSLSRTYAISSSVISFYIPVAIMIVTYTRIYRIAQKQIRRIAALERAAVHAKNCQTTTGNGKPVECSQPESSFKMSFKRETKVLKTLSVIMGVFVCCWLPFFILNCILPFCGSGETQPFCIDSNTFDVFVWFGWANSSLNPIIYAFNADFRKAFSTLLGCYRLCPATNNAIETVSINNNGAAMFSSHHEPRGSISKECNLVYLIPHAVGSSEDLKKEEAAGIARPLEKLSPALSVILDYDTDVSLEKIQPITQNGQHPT
# M1 antag conf: confirmation of rat M1 muscarinic receptor antagonists; CHO-M1 cells, Fluo-4 calcium, ACh EC80 antagonism; stronger effect = lower value; shares compounds with M1 antag; calcium response (max-min fluorescence) at 10 µM; 1,700 tested, 43% active;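 active means calcium response below the same-plate mean of wells given acetylcholine alone at its 80%-effect dose, minus 3 SD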;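 further: raw fluorescence intensity difference in arbitrary instrument units and not normalized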
# mGluR4 antag: mGluR4 (human) activity, M1 antagonist secondary assay; CHO-mGluR4 calcium flux, Fluo-4 fluorescence, glutamate EC80; stronger effect = lower value; fluorescence response (max-min) at 10 µM; shares compounds with M1 antag; 1,700 tested, 0.9% active; AID 678;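 active means fluorescence response below the plate's average for near-maximal glutamate wells, less 3 SD of those wells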;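 further: raw unnormalized fluorescence span taken in the window right after glutamate addition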
# Starred values were filed as active, the others as inactive; x = not tested or not shown. Hits are enriched below; roughly 7.6% of the tested compounds scored in any of these assays.
SMILES,M1 antag,DAT uptake mod,Jurkat viability,M1 ag,HEK293 NFkB inh,D1 mod,M1 antag conf,mGluR4 antag
CCOC(=O)Cn1c(=O)oc2cc(S(=O)(=O)NC(C)c3ccccc3)ccc21 (stereo not drawn),x,-0.0454,x,x,x,x,x,x
O=C(O)c1ccccc1C(=O)N1CCN(c2ccccc2)CC1,0.352,0.129,1.7,-0.74,24.5,x,x,x
CCOC(=O)Nc1ccc2c(c1)N(C(=O)CN(CC)CC)c1ccccc1C=C2,-5.89*,1.1,-7.0,0.111,22.4,-0.528,28.2*,232
Cc1cc(=O)n2nc(N3CCCC(C(=O)NC(C)c4ccccc4)C3)sc2n1 (stereo not drawn),x,-0.0407,x,x,x,x,x,x
Cc1ccc2c(c1)NC(=O)C(CC(=O)Nc1ccc(CN3CCC(C)CC3)cc1)O2 (stereo not drawn),-9.35*,0.498,-3.0,-0.0703,-7.8,0.613,14.4*,231
Cc1c(NC(=O)CSc2nnnn2-c2ccc(O)cc2)c(=O)n(-c2ccccc2)n1C,x,-0.741,x,x,x,x,x,x
S=c1[nH]nc(Cc2ccccc2)n1Cc1ccco1,-13.1*,0.689,11.6,0.768,8.1,0.0375,51.7*,240
O=C(Nc1nnc(-c2ccc(F)cc2)o1)c1ccco1,-0.993,-2.1,-2.4,-0.364,8.2,-0.846,x,x
CCn1c(SCC(=O)N2CCc3ccccc32)nc2c(c1=O)SC(C)C2 (stereo not drawn),0.134,x,-2.6,-0.00462,-1.3,0.0915,x,x
CCCCn1c(CCNC(=O)CC)nc2ccccc21,0.582,0.0523,-1.5,-0.393,-0.1,0.352,x,x
CCOC(=O)Cn1c(=O)oc2cc(S(=O)(=O)N3CCc4ccccc43)ccc21,-3.75*,0.0454,4.5,-2.29,-5.2,1.36,533,230
CCCC(=O)Nc1cccc(-c2nc3cc(C)c(C)cc3o2)c1,-0.424,-0.00925,-7.2,0.0119,-39.3,0.0955,x,x
COc1cc(NC(=O)c2cccs2)cc(OC)c1,-3.42*,0.294,-5.8,-0.536,-2.5,-0.0454,658,331
O=C(CSCc1cnn(-c2ccccc2)c1-n1cccc1)NCCN1CCOCC1,-2.73*,0.571,x,-0.0795,19.8,x,520*,160
CCOc1ccc(Nc2nc(Cc3nnc(SCC(N)=O)o3)cs2)cc1,-1.69*,0.184,x,-0.897,9.2,0.23,661,262
O=C(O)CCC(=O)Nc1ccc(S(=O)(=O)Nc2nccs2)cc1,-11.4*,-0.787,x,-0.0785,x,0.397,695,195
Oc1c(C(Nc2ccccn2)c2ccccn2)ccc2cccnc12 (stereo not drawn),-3.57*,x,4.7,2.27,10.7,1.08,602,189
COc1ccc(C(=O)Nn2c(SCC(=O)NCC3CCCO3)nc3ccccc3c2=O)cc1 (stereo not drawn),-6.92*,-8.45*,8.2,-0.793,20.8,-5.42*,575,229
O=C(NCc1ccncc1)c1cccc(Cn2cc(Br)cn2)c1,-10*,0.0173,7.0,-1.23,13.4,1.05,87.8*,205
CCS(=O)(=O)n1nc(-c2ccc(Cl)cc2)nc1SC,x,-0.256,x,x,x,x,x,x
O=C(O)c1cccc(Cn2cc(Br)cn2)c1,-0.864,-0.432,-2.1,-0.725,17.7,-0.675,x,x
CCC(=O)Nc1cc(Cl)ccc1N1CCN(C(=O)CC)CC1,-4.85*,0.682,-2.6,0.0105,7.6,x,692,294
COCCn1c(SCC(=O)N2CCCc3ccccc32)nc2ccccc2c1=O,-1.91*,-0.0435,-0.4,-0.122,-0.2,-0.879,589,254
O=C1OC(N2CCN(C(=O)c3ccco3)CC2)c2ccccc21 (stereo not drawn),-3.8*,0.34,-0.2,-0.0188,3.2,-0.103,609,247
Cc1ccc(CN(c2ccc(C(=O)N3CCOCC3)cc2)S(C)(=O)=O)cc1,0.345,-0.296,3.7,0.591,18.5,0.576,x,x
SMILES,M1 antag,DAT uptake mod,Jurkat viability,M1 ag,HEK293 NFkB inh,D1 mod,M1 antag conf,mGluR4 antag
CCCCN(CCCNC(=O)c1c(C)cc(=O)oc1C)c1ccccc1,-1.21,0.401,x,0.181,24.5,-0.0238,x,x
CCOc1ccc(CN2CCNC(=O)C2CC(=O)OC)cc1 (stereo not drawn),-2.87*,0.194,3.3,-0.665,4.6,0.154,657,255
CC1CCCCC1NC(=O)c1cn(C)c2ccc(S(=O)(=O)N3CCCC3)cc2c1=O (stereo not drawn),x,0.999,13.2,x,0.1,0.351,x,x
CCCCN1C(=O)C2ON(c3ccccc3C)C(c3ccco3)C2C1=O (stereo not drawn),-0.941*,-0.145,3.3,0.187,8.0,-0.235,532*,223
Cc1oc(-c2cccc(Cl)c2)nc1CN1CCCC(C(=O)NC(C)c2ccc3c(c2)OCCO3)C1 (stereo not drawn),-0.944*,x,14.4,1.3,22.8,x,509,244
COc1cc2c(cc1OC)CN(C(=O)c1ccc(OC)c(S(=O)(=O)N3CCOCC3)c1)CC2,-0.836*,1.23,-3.2,-0.731,21.2,1.89,586,239
CCn1c(CNc2ccccc2Cl)nnc1SCC(=O)NCc1ccccc1,-2.98*,0.00463,4.2,0.34,6.5,-0.0511,465*,239
Cc1ccc(NC(=O)NC2CCCCC2)cc1Cl,-1.15*,-0.315,-5.5,-0.672,-47.9,-1.34,524,202
Cc1noc(C)c1COc1cccc(C(=O)N2CCN(C/C=C/c3ccccc3)CC2)c1,-1.24,0.8,10.8,-1.01,12.1,-0.49,x,x
O=C(c1ccco1)N1CCN(C(=O)C2CC(c3ccc(Cl)cc3)=NO2)CC1 (stereo not drawn),x,0.603,x,x,x,x,x,x
Cc1ccc2nc3c(cc(C(=O)NCc4ccccc4)c(=N)n3CCCn3ccnc3)c(=O)n2c1,-4.22*,x,6.5,0.181,7.5,0.977,372,229
COc1ccc(-c2noc(CSc3nc(N)c(-c4ccccc4)c(=O)[nH]3)n2)cc1,-3.37*,1.47,1.4,0.93,9.8,2.61,628,290
Cc1ccccc1NC(=O)c1cccc2nc3ccccc3nc12,x,0.125,x,x,x,x,x,x
Cn1c(=O)oc2cc(S(=O)(=O)N3CCC(C(=O)N4CC=C(c5ccccc5)CC4)CC3)ccc21,-1.52,0.461,-2.9,0.419,13.4,-0.226,x,x
N#CC1(Cc2ccc([N+](=O)[O-])cc2)c2ccccc2C=CN1C(=O)c1ccccc1 (stereo not drawn),x,-0.0074,x,x,x,x,x,x
CCC(CC)c1nnc(NC(=O)c2c(C)nn(Cc3ccccc3Cl)c2C)s1,x,-0.0252,x,x,x,x,x,x
CCC(C)NC(=O)CC1Oc2ccc(C)cc2NC1=O (stereo not drawn),0.672,-0.762,-5.0,0.172,-3.0,-0.237,x,x
CC(C(=O)NCc1ccco1)n1cc(C(=O)c2ccco2)c2ccccc21 (stereo not drawn),x,0.104,x,x,x,x,x,x
CCCCCOC(=O)Cn1c(N2CCOCC2)nc2c1c(=O)[nH]c(=O)n2C,0.153,0.478,3.1,1.34,12.0,x,x,x
COc1cccc(CNC(=O)C2CCCN(c3nc4ccccc4o3)C2)c1 (stereo not drawn),-1.92*,1.17,-6.5,-0.0933,-2.4,-0.6,643,229
